In ChEMBL document CHEMBL1127560, “Tyrosine kinase inhibitors. 3. Structure-activity relationships for inhibition of protein tyrosine kinases by nuclear-substituted derivatives of 2,2'-dithiobis(1-methyl-N-phenyl-1H-indole-3-carboxamide)” (J Med Chem, 1994) one finds IC50 data, which are given here for 28 compounds.

Each structure is given as a SMILES string. pIC50: −log10 of the molar value.

Assay [1] concerns the target Epidermal growth factor receptor (Homo sapiens, UniProt P00533). Nature of the assay: Inhibition of tyrosine phosphorylation activity of the epidermal growth factor receptor (EGFR) tyrosine kinase from human A-431 carcinoma cell-shed membrane vesicles.
The next assay relates to Swiss 3T3 (Mus musculus). The experiment in a line: Inhibition of Swiss 3T3 Mouse fibroblast proliferation.
Assay [2] has as its target Platelet-derived growth factor receptor (Mus musculus, UniProt P05622+P26618). The experiment in a line: Inhibition of PDGF receptor autophosphorylation in mouse fibroblasts. Type of assay: protein-complex assay. In short, it runs like this: (§1)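 Confluent Swiss 3T3 fibroblasts were pretreated 2 h with graded compound concentrations, then stimulated 5 min with EGF or PDGF. Monolayers were lysed in boiling Laemmli buffer and resolved on 4–20% SDS gels. Blots were probed with antiphosphotyrosine antibody (1 μg/mL) and [¹²⁵I]protein A, and receptor autophosphorylation was quantified by densitometry. IC50 is 50% inhibition of autophosphorylation.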

Assay [3] has as its target Epidermal growth factor receptor (Mus musculus, UniProt Q01279). Nature of the assay: Inhibition of epidermal growth factor receptor (EGFR-mediated tyrosine autophosphorylation in mouse fibroblasts. In a few lines:
as §1

The test system of the next assay is A-431. The experiment in a line: Inhibition of A431 human epidermoid carcinoma cell proliferation. Type of assay: functional, cell-based. In a few lines:
(§2)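 Cells kept in dMEM/F12 (50:50) with 10% fetal bovine serum. 2 × 10⁴ cells were seeded into wells holding compound dilutions in DMSO and exposed for 72 h at 37 °C under 5% CO₂. Growth was read by electronic cell count. IC50 is the concentration giving 50% growth inhibition, as the mean of two separate duplicate determinations.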

A further assay has as its system KG-1. Nature of the assay: Inhibition of kg1A acute myelogenous leukemia cell proliferation. Type of assay: functional, cell-based. Conditions: Homo sapiens. In a few lines:
as §2

For the next assay, the system named is K562. The experiment in a line: Inhibition of K562 chronic myelogenous leukemia cell proliferation. The format is functional, cell-based. The settings on record: Homo sapiens. In short, it runs like this:
as §2

Chain of Epidermal growth factor receptor (Homo sapiens, UniProt P00533) (P00533 whole entry): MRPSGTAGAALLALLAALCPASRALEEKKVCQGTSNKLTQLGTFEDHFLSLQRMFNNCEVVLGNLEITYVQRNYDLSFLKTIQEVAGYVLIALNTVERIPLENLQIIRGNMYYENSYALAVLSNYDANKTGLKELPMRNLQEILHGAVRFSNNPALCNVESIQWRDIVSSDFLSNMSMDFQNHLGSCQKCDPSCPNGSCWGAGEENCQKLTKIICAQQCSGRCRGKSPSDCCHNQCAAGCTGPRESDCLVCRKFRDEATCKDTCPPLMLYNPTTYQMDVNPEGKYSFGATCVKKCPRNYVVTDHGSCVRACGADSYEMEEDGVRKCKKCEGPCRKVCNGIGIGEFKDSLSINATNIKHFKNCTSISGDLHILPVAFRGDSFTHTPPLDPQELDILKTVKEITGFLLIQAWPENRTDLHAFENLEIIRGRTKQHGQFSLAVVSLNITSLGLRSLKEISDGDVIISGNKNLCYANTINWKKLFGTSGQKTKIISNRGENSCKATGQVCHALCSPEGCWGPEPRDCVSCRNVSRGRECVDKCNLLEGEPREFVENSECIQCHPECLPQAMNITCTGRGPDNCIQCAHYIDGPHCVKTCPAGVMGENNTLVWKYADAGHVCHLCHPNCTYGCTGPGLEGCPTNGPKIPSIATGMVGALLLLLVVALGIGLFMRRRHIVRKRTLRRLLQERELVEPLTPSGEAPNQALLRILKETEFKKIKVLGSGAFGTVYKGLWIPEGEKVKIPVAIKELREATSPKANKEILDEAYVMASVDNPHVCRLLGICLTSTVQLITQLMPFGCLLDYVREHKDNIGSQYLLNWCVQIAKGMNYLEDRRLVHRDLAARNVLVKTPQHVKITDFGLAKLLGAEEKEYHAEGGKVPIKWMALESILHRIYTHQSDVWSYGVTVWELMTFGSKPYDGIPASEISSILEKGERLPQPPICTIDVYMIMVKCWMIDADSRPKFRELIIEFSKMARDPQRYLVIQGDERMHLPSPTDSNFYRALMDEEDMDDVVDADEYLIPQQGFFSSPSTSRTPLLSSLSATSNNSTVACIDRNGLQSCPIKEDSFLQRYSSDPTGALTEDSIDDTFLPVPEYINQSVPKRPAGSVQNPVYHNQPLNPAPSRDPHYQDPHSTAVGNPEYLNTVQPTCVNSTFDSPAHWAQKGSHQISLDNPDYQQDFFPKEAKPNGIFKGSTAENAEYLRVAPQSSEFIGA
Chain of Epidermal growth factor receptor (Mus musculus, UniProt Q01279) (Q01279 whole entry): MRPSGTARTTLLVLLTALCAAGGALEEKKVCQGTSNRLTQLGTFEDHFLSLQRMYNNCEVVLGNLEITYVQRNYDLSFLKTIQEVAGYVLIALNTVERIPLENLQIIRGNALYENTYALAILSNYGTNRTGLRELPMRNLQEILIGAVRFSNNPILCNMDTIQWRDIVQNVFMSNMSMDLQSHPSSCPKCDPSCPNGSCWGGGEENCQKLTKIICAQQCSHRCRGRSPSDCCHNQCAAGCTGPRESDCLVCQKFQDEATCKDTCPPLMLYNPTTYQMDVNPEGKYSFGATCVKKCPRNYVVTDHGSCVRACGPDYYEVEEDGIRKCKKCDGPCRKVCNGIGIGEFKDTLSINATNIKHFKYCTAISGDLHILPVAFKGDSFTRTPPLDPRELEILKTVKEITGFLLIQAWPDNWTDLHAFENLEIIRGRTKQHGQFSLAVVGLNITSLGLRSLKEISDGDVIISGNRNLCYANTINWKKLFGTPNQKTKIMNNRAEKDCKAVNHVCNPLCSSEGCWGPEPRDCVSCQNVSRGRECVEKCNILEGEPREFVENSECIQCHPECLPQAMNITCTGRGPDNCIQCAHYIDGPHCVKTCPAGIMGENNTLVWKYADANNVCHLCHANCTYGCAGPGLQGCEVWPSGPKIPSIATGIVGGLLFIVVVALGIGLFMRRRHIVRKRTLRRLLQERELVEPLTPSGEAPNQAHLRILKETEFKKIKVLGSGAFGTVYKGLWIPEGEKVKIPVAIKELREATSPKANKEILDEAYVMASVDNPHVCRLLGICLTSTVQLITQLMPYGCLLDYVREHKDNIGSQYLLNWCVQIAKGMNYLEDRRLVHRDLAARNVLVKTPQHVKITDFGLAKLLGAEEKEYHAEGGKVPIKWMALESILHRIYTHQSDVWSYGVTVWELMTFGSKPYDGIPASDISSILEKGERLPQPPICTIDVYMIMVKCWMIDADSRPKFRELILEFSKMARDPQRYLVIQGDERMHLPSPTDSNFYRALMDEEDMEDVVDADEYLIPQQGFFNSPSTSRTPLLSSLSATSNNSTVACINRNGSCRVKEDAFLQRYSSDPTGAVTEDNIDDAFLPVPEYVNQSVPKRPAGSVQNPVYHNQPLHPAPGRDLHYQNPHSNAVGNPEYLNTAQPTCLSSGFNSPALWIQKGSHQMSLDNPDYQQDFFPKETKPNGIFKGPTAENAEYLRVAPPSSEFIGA

On to `CC(=O)Oc1cccc2c(C(=O)Nc3ccccc3)c(SSc3c(C(=O)Nc4ccccc4)c4cccc(OC(C)=O)c4n3C)n(C)c12`, for which the pIC50 in assay [1] was 5.00. The compound `Cn1c(SSc2c(C(=O)Nc3ccccc3)c3cccc(Cl)c3n2C)c(C(=O)Nc2ccccc2)c2cccc(Cl)c21` had a negative logarithm of the IC50 (pIC50) in assay [1] of less than 4.00.

On to `Cc1cccc2c1c(C(=O)Nc1ccccc1)c(SSc1c(C(=O)Nc3ccccc3)c3c(C)cccc3n1C)n2C`, for which the pIC50 was 5.40 with Swiss 3T3 (Mus musculus) and less than 4.00 in assay [1]. On to `COc1cccc2c(C(=O)Nc3ccccc3)c(SSc3c(C(=O)Nc4ccccc4)c4cccc(OC)c4n3C)n(C)c12`, for which the pIC50 in the assay with Swiss 3T3 (Mus musculus) was 4.62; in assay [2], less than 4.00; in assay [3], less than 4.00. In assay [1], `Cn1c(SSc2c(C(=O)Nc3ccccc3)c3cc(O)ccc3n2C)c(C(=O)Nc2ccccc2)c2cc(O)ccc21` showed a pIC50 of 4.39. Consider `Cn1c(SSc2c(C(=O)Nc3ccccc3)c3c(Cl)cccc3n2C)c(C(=O)Nc2ccccc2)c2c(Cl)cccc21`, for which the pIC50 in assay [1] was 4.00. This pIC50 lies 0.39 log units lower than the previous one.

As to `COc1cccc2c1c(C(=O)Nc1ccccc1)c(SSc1c(C(=O)Nc3ccccc3)c3c(OC)cccc3n1C)n2C`, the pIC50 in the assay with Swiss 3T3 (Mus musculus) is 5.72; in assay [1] it was less than 4.00.

With `COc1ccc2c(c1)c(C(=O)Nc1ccccc1)c(SSc1c(C(=O)Nc3ccccc3)c3cc(OC)ccc3n1C)n2C`, the negative-log IC50 (pIC50) in the assay with Swiss 3T3 (Mus musculus) is 4.70; in assay [1], less than 4.00. Consider `Cn1c(SSc2c(C(=O)Nc3ccccc3)c3ccc(Cl)cc3n2C)c(C(=O)Nc2ccccc2)c2ccc(Cl)cc21`, for which the pIC50 in assay [1] was less than 4.00. For the compound `Cn1c(SSc2c(C(=O)Nc3ccccc3)c3ccccc3n2C)c(C(=O)Nc2ccccc2)c2ccccc21`, the pIC50 was 4.85 in the assay on A-431; 4.92 in the assay on Swiss 3T3 (Mus musculus); less than 4.00 in assay [2]; less than 4.00 in assay [3]; 4.92 in the assay with KG-1; 5.00 in assay [1]. The pIC50 with K562 is 4.74. For the compound `CC(=O)Oc1cccc2c1c(C(=O)Nc1ccccc1)c(SSc1c(C(=O)Nc3ccccc3)c3c(OC(C)=O)cccc3n1C)n2C`, in assay [1], the pIC50 is 4.70. As to `Cc1ccc2c(c1)c(C(=O)Nc1ccccc1)c(SSc1c(C(=O)Nc3ccccc3)c3cc(C)ccc3n1C)n2C`, the negative logarithm of the IC50 (pIC50) is 4.66 in the assay on Swiss 3T3 (Mus musculus) and less than 4.00 in assay [1]. In the case of `COc1ccc2c(C(=O)Nc3ccccc3)c(SSc3c(C(=O)Nc4ccccc4)c4ccc(OC)cc4n3C)n(C)c2c1`, the pIC50 in the assay with Swiss 3T3 (Mus musculus) is 4.77; in assay [2] it was less than 4.00. In assay [1], `Cn1c(SSc2c(C(=O)Nc3ccccc3)c3cc(C(F)(F)F)ccc3n2C)c(C(=O)Nc2ccccc2)c2cc(C(F)(F)F)ccc21` had a pIC50 of less than 4.00.

For `CN1C(=S)C(C(=O)Nc2ccccc2)c2cc(Cl)ccc21` (centres undefined), the negative-log IC50 (pIC50) in assay [1] was less than 4.00. Turning to `CN1C(=S)C(C(=O)Nc2ccccc2)c2ccccc21` (centres undefined), the negative-log IC50 (pIC50) is 4.82 in the assay on A-431; 4.19 in the assay with Swiss 3T3 (Mus musculus); 4.77 in assay [2]; less than 4.00 in assay [3]; 4.42 in the assay with KG-1; 4.49 in the assay on K562. Consider `CN1C(=S)C(C(=O)Nc2ccccc2)c2cccnc21` (centres undefined), for which the pIC50 in assay [1] is less than 4.00.

Consider `Cn1c(SSc2c(C(=O)Nc3ccccc3)c3cccnc3n2C)c(C(=O)Nc2ccccc2)c2cccnc21`, for which the pIC50 is 5.00 in the assay on Swiss 3T3 (Mus musculus), less than 4.60 in assay [2] and less than 4.60 in assay [3].

For the compound `Cn1c(SSc2c(C(=O)Nc3ccccc3)c3cccc(O)c3n2C)c(C(=O)Nc2ccccc2)c2cccc(O)c21`, in assay [1], the pIC50 is 4.00. Consider `CN1C(=S)C(C)(C(=O)Nc2ccccc2)c2ccccc21` (centres undefined), for which the pIC50 in assay [1] is less than 4.00. The same measure, in the same setting: the value for `Cn1c(SSc2c(C(=O)Nc3ccccc3)c3cc(F)ccc3n2C)c(C(=O)Nc2ccccc2)c2cc(F)ccc21` was less than 4.00; that for `CC(=O)Oc1ccc2c(C(=O)Nc3ccccc3)c(SSc3c(C(=O)Nc4ccccc4)c4ccc(OC(C)=O)cc4n3C)n(C)c2c1` was less than 4.00; that for `Cc1cccc2c(C(=O)Nc3ccccc3)c(SSc3c(C(=O)Nc4ccccc4)c4cccc(C)c4n3C)n(C)c12` was less than 4.00.

In assay [1], `Cn1c(SSCc2ccccc2)c(C(=O)Nc2ccccc2)c2ccccc21` showed a pIC50 of less than 4.00. In the case of `Cn1c(SSc2c(C(=O)Nc3ccccc3)c3cc([N+](=O)[O-])ccc3n2C)c(C(=O)Nc2ccccc2)c2cc([N+](=O)[O-])ccc21`, the pIC50 in assay [1] is 5.30. For the compound `Cc1ccc2c(C(=O)Nc3ccccc3)c(SSc3c(C(=O)Nc4ccccc4)c4ccc(C)cc4n3C)n(C)c2c1`, the figures for the pIC50 (in the assay on Swiss 3T3 (Mus musculus); in assay [1]) were 4.02 and less than 4.00, respectively.

Consider `Cn1c(SSc2ccccc2)c(C(=O)Nc2ccccc2)c2ccccc21`, for which, in assay [1], the pIC50 was less than 4.00. In assay [1], `CSc1c(C(=O)Nc2ccccc2)c2ccccc2n1C` showed a pIC50 of less than 4.00.
